From ChEMBL document CHEMBL3286392, “Iron chelators in photodynamic therapy revisited: synergistic effect by novel highly active thiosemicarbazones” (ACS Med Chem Lett, 2014)
Active and inactive are the calls of the source. The calls are words filed in the database; no cut-off is given here.

Legend:
HCT-116 [1] = test: Dark cytotoxicity against human HCT116 cells expressing wild type p53 after 96 hrs by MTT assay; assay type: cell-based; settings: HCT-116, 96 h
HCT-116 [2] = test: Photocytotoxicity against human HCT116 cells expressing wild type p53 assessed as combination index incubated for 24 hrs followed by light irradiation measured after 24 hrs by MTS assay in presence of ALA; assay type: functional
Outline: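 HCT 116+/+ cells were treated with TSC at a range of concentrations plus ALA held at 1 mM. PpIX was irradiated at varied light doses, with doses increased in constant ratio. CI was calculated by the Chou–Talalay method as the summed doses in the combination divided by the dose of each therapy alone giving the same cytotoxic effect.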

HCT-116 [3] = test: Photocytotoxicity against human HCT116 cells expressing wild type p53 incubated for 24 hrs followed by light irradiation measured after 24 hrs by MTS assay in presence of ALA and FeCl3; assay type: functional, cell-based
HCT-116 [4] = test: Induction of ROS generation in human HCT116 cells expressing wild type p53 at 4 uM after 24 hrs by spectrophotometry; assay type: functional, cell-based
HCT-116 [5] = test: Dark cytotoxicity against p53-deficient human HCT116 cells after 96 hrs by MTT assay; assay type: cell-based; settings: HCT-116, 96 h
Raji = test: Dark cytotoxicity against human Raji cells after 72 hrs by MTT assay; assay type: cell-based
HeLa = test: Dark cytotoxicity against human HeLa cells after 72 hrs by MTT assay; assay type: cell-based
NHDF = test: Dark cytotoxicity against human NHDF cells after 72 hrs by MTT assay; assay type: cell-based
[6] = Ratio of IC50 for p53-deficient human HCT116 cells to IC50 for human Raji cells; assay type: cell-based; settings: hct-116
HCT-116 [7] = test: Cytotoxicity against human HCT116 cells expressing wild type p53 assessed as cell death at 50 uM; assay type: cell-based; settings: hct-116, 50 µM
HCT-116 [8] = test: Induction of ROS generation in human HCT116 cells expressing wild type p53 at 1.6 nM after 24 hrs by spectrophotometry; assay type: functional, cell-based
HCT-116 [9] = test: Induction of 5-aminolevulinic acid-induced cellular PpIX formation in human HCT116 cells expressing wild type p53 at 50 uM by fluorescence plate reader analysis; assay type: functional, cell-based
[10] = Ratio of IC50 for human HCT116 cells expressing wild type p53 to IC50 for human NHDF cells; assay type: cell-based, HCT-116; settings: HCT116 cells expressing wild type p53 and NHDF cells, read-out: Ratio IC50
HCT-116 [11] = test: Induction of ROS generation in human HCT116 cells expressing wild type p53 at 8 nM after 24 hrs by spectrophotometry; assay type: functional, cell-based

SMILES | IC50 (HCT-116 [1]) [nM] | CI (HCT-116 [2]) | Activity (HCT-116 [3]) | Activity (HCT-116 [4]) | IC50 (HCT-116 [5]) [nM] | IC50 (Raji) [nM] | IC50 (HeLa) [nM] | IC50 (NHDF) [nM] | Ratio IC50 [6] | Activity (HCT-116 [7]) | Activity (HCT-116 [8]) | Activity (HCT-116 [9]) | selectivity ratio [10] | Activity (HCT-116 [11])
NC(=S)N/N=C/c1ncccc1N [TRIAPINE] | 1230 | 0.85 | Active | Active |  |  |  |  |  |  |  |  |  | 
S=C(NN=C(c1ccccn1)c1ccccn1)N1CCN(c2ccccc2)CC1 | 0.81 | 0.47 | Active |  | 0.76 | 0.32 | 570 | 1.73 | 2.4 | Toxic | Active |  |  | 
CCN1CCN(C(=S)N/N=C/c2ccccc2O)CC1 | > 20000 | 0.95 | Active |  | > 20000 | > 10000 | > 20000 | > 20000 |  |  |  | inactive |  | 
Oc1cccc2ccc(/C=N/NC(=S)N3CCOCC3)nc12 | 3.84 | 0.08 | Active |  | 16.8 | 21.2 | 176 | > 10000 |  | Toxic |  |  | 2770 | Active
CN(C)C(=S)N/N=C/c1c(O)ccc2cccnc12 | > 20000 | 6.08 | Active |  | > 20000 |  |  | > 20000 |  |  |  | inactive |  | 
CC(=O)N(O)CCCCCNC(=O)CCC(=O)N(O)CCCCCNC(=O)CCC(=O)N(O)CCCCCN [DEFEROXAMINE] | > 200000 | 1.01 | Active |  | > 200000 |  |  |  |  |  |  | inactive |  | 
